Here are results for 19 molecules from ChEMBL document CHEMBL1671805, “Biotin ergopeptide probes for dopamine receptors” (J Med Chem, 2011).

The species named for experiment [1] is Ovis aries. Kind of experiment: Displacement of [3H]-YM09151-2 from dopamine D2 receptor in lamb brain striatum membranes at 25 uM. The format is cell membranes. The following applies: Membrane. In outline: (§1)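 Lamb striatal membranes (0.5 mg prot/mL) in 50 mM Tris-HCl pH 7.4 with 10 mM MgCl2 were incubated 2 h at 22 C. Radioligand was 0.9 nM [3H]-SCH23390 (D1) or 0.7 nM [3H]-YM09151-2 (D2). Screens used 25 μM compound; competition used increasing concentrations. Nonspecific binding was taken with 10 μM SCH23390 (D1) or raclopride (D2). Bound ligand was filtered and counted. KD values came from a two-state dimer receptor model fit.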

The species entered for experiment [2] is Ovis aries. Kind of experiment: Displacement of [3H]-SCH23390 from dopamine D1 receptor in lamb brain striatum membranes at 25 uM. The format is cell membranes. The following applies: Membrane. In outline:
as §1

Experiment [3] concerns the target T1, Adenosine receptor A1 (Homo sapiens) (UniProt P30542).
T1 sequence (whole entry): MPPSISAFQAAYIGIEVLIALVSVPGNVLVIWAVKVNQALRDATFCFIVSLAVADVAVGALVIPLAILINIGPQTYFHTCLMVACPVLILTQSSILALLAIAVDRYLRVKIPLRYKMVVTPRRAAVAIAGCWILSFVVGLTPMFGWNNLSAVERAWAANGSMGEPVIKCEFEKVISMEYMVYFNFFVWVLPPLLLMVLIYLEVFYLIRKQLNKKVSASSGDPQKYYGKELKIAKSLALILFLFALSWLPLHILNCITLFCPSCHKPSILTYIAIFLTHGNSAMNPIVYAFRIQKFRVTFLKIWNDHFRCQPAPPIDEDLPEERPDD
Nature of the experiment: Displacement of [3H]-R-PIA from adenosine A1 receptor at 25 uM. In outline: (§2)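 Membranes were incubated with 25 μM compound for 2 h at 22 C in 50 mM Tris-HCl pH 7.4 with 10 mM MgCl2 and 0.2 U/mL ADA. Radioligand was 1.0 nM [3H]-R-PIA (A1) or 1.6 nM [3H]ZM241385 (A2A). Nonspecific binding was taken with 10 μM DPCPX (A1) or ZM241385 (A2A). Separation was by GF/C filtration, then scintillation counting.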
(Displacement assays read how much labelled ligand stays bound in the presence of the test substance.)

The target in experiment [4] is Adenosine receptor A2a (Homo sapiens) (UniProt P29274). Kind of experiment: Displacement of [3H]-ZM241385 from adenosine A2A receptor at 25 uM. The method in brief: as §2
The nature of experiment [5]: Displacement of [3H]-SCH23390 from dopamine D1 receptor high binding affinity site in lamb brain striatum membranes at 25 uM. The format is cell membranes, Ovis aries, Membrane. The method in brief:
as §1

Experiment [6] can be described thus: Displacement of [3H]-YM09151-2 from dopamine D2 receptor low binding affinity site in lamb brain striatum membranes at 25 uM. The format is cell membranes, Ovis aries, Membrane. The method in brief:
as §1

Experiment [7] is described as follows: Displacement of [3H]-SCH23390 from dopamine D1 receptor low binding affinity site in lamb brain striatum membranes at 25 uM. The format is cell membranes, Ovis aries, Membrane. The method in brief: as §1
Experiment [8] in a line: Displacement of [3H]-YM09151-2 from dopamine D2 receptor high binding affinity site in lamb brain striatum membranes at 25 uM. The format is cell membranes, Ovis aries, Membrane. In outline: as §1

The source made the active and inactive calls. The rule behind the calls is not given here.

Sequence of Adenosine receptor A2a (Homo sapiens) (P29274 whole entry): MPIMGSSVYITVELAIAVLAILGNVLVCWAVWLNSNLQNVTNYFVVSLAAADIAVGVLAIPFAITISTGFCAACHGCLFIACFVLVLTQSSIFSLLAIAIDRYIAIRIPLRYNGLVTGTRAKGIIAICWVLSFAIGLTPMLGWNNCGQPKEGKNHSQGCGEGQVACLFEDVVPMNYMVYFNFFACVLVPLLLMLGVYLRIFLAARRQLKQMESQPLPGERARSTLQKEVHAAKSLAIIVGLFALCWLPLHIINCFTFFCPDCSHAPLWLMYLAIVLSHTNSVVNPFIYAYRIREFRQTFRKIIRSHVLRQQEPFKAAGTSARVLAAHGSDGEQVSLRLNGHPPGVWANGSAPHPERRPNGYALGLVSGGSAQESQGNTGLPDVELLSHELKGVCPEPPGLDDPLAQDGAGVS

With `CC(=O)N[C@@H](CCCCNC(=O)[C@@H]1CCCN1C(=O)[C@H](Cc1ccc([N+](=O)[O-])cc1)NC(=O)[C@@H](NC(=O)[C@@H]1C=C2c3cccc4[nH]cc(c34)C[C@H]2N(C)C1)C(C)C)C(N)=O`, the outcome in the experiment filed under Ovis aries [1] and in the experiment filed under Ovis aries [2] was Active.

With `CC(=O)N[C@@H](CCC(=O)NCCNC(=O)[C@@H]1CCCN1C(=O)[C@H](Cc1ccc([N+](=O)[O-])cc1)NC(=O)[C@@H](NC(=O)[C@@H]1C=C2c3cccc4[nH]cc(c34)C[C@H]2N(C)C1)C(C)C)C(N)=O`, the outcome in the experiment filed under Ovis aries [1] and in the experiment filed under Ovis aries [2] was Active.

As for `CC(=O)N[C@@H](CCCCNC(=O)[C@@H](CCCCN)NC(=O)[C@@H]1CCCN1C(=O)[C@H](Cc1ccc([N+](=O)[O-])cc1)NC(=O)[C@@H](NC(=O)[C@@H]1C=C2c3cccc4[nH]cc(c34)C[C@H]2N(C)C1)C(C)C)C(N)=O`, the outcome in the experiment filed under Ovis aries [1] was Active.

Consider `CC(=O)N[C@@H](CCCCNC(=O)[C@@H](CCCCNC(=O)[C@@H]1CCCN1C(=O)[C@H](Cc1ccc([N+](=O)[O-])cc1)NC(=O)[C@@H](NC(=O)[C@@H]1C=C2c3cccc4[nH]cc(c34)C[C@H]2N(C)C1)C(C)C)NC(C)=O)C(N)=O`, for which the result (in experiment [3]; in experiment [4]; in the experiment listed under Ovis aries [2]) was Active.

For `CC(=O)N[C@@H](CCC(=O)Nc1ccc(Sc2ccc(NC(=O)C3CCCN(C(=O)[C@H](Cc4ccc(F)cc4)NC(=O)[C@H](Cc4ccc([N+](=O)[O-])cc4)NC(=O)[C@@H]4C=C5c6cccc7[nH]cc(c67)C[C@H]5N(C)C4)C3)cc2)cc1)C(N)=O` (stereo not given in full), the result in the experiment listed under Ovis aries [1] was Active.

As for `CC(=O)N[C@@H](CCCCNC(=O)[C@@H](CCCCNC(=O)C1CCCN(C(=O)[C@H](Cc2ccc(F)cc2)NC(=O)[C@H](Cc2ccc([N+](=O)[O-])cc2)NC(=O)[C@@H]2C=C3c4cccc5[nH]cc(c45)C[C@H]3N(C)C2)C1)NC(C)=O)C(N)=O` (stereo not given in full), the result (in the experiment filed under Ovis aries [1]; in experiment [3]; in experiment [4]) was Active.

As usually defined, the Kd is the concentration at which binding is half-saturated. Higher therefore signals weaker binding. With `CC(C)[C@H](NC(=O)[C@@H]1C=C2c3cccc4[nH]cc(c34)C[C@H]2N(C)C1)C(=O)N[C@@H](Cc1ccc([N+](=O)[O-])cc1)C(=O)N1CCC[C@H]1C(=O)NCCCCCC(=O)NCCCC[C@H](NC(=O)CCCC[C@H]1SC[C@H]2NC(=O)N[C@H]21)C(N)=O`, the Kd in experiment [5] amounted to 107 nM; in experiment [6] it was 7000 nM; in experiment [7], 3200 nM; in experiment [8], 260 nM.

On to `CC(=O)N[C@@H](CCCCNC(=O)c1ccc(C(=O)c2ccc(C(=O)NCCNC(=O)C3CCCN(C(=O)[C@H](Cc4ccc(F)cc4)NC(=O)[C@H](Cc4ccc([N+](=O)[O-])cc4)NC(=O)[C@@H]4C=C5c6cccc7[nH]cc(c67)C[C@H]5N(C)C4)C3)cc2)cc1)C(N)=O` (stereo not given in full), for which, in the experiment filed under Ovis aries [1], the outcome was Active.

Take `CC(=O)N[C@@H](CCCCNC(=O)CCCCCNC(=O)[C@@H]1CCCN1C(=O)[C@H](Cc1ccc([N+](=O)[O-])cc1)NC(=O)[C@@H](NC(=O)[C@@H]1C=C2c3cccc4[nH]cc(c34)C[C@H]2N(C)C1)C(C)C)C(N)=O`: the outcome (in experiment [3]; in the experiment listed under Ovis aries [2]) was Active.

In the case of `CC(=O)N[C@@H](CCC(=O)Nc1ccc(-c2ccc(NC(=O)C3CCCN(C(=O)[C@H](Cc4ccc(F)cc4)NC(=O)[C@H](Cc4ccc([N+](=O)[O-])cc4)NC(=O)[C@@H]4C=C5c6cccc7[nH]cc(c67)C[C@H]5N(C)C4)C3)cc2)cc1)C(N)=O` (stereo not given in full), the result in the experiment filed under Ovis aries [1] was Active.

As to `CC(=O)N[C@@H](CCC(=O)NCCCCCCNC(=O)[C@@H]1CCCN1C(=O)[C@H](Cc1ccc([N+](=O)[O-])cc1)NC(=O)[C@@H](NC(=O)[C@@H]1C=C2c3cccc4[nH]cc(c34)C[C@H]2N(C)C1)C(C)C)C(N)=O`, the outcome in the experiment listed under Ovis aries [1] and in the experiment filed under Ovis aries [2] was Active.

Turning to `CC(=O)N[C@@H](CCCCNC(=O)CCCCCNC(=O)C1CCCN(C(=O)[C@H](Cc2ccc(F)cc2)NC(=O)[C@H](Cc2ccc([N+](=O)[O-])cc2)NC(=O)[C@@H]2C=C3c4cccc5[nH]cc(c45)C[C@H]3N(C)C2)C1)C(N)=O` (stereo not given in full), the outcome in experiment [3] and in experiment [4] was Active.

With `CC(=O)N[C@@H](CCCCNC(=O)CCCC(=O)NCCNC(=O)C1CCCN(C(=O)[C@H](Cc2ccc(F)cc2)NC(=O)[C@H](Cc2ccc([N+](=O)[O-])cc2)NC(=O)[C@@H]2C=C3c4cccc5[nH]cc(c45)C[C@H]3N(C)C2)C1)C(N)=O` (stereo not given in full), the result in the experiment listed under Ovis aries [1] was Active.

`CC(=O)N[C@@H](CCCCNC(=O)c1ccc(-c2ccc(C(=O)NCCNC(=O)C3CCCN(C(=O)[C@H](Cc4ccc(F)cc4)NC(=O)[C@H](Cc4ccc([N+](=O)[O-])cc4)NC(=O)[C@@H]4C=C5c6cccc7[nH]cc(c67)C[C@H]5N(C)C4)C3)cc2)cc1)C(N)=O` (stereo not given in full): the result in the experiment filed under Ovis aries [1] was Active.

In the case of `CC(=O)N[C@@H](CCCCNC(=O)CCC(=O)NCCNC(=O)[C@@H]1CCCN1C(=O)[C@H](Cc1ccc([N+](=O)[O-])cc1)NC(=O)[C@@H](NC(=O)[C@@H]1C=C2c3cccc4[nH]cc(c34)C[C@H]2N(C)C1)C(C)C)C(N)=O`, in the experiment listed under Ovis aries [1], the result was Active.

For the molecule `CC(=O)N[C@@H](CCCCNC(=O)C1CCCN(C(=O)[C@H](Cc2ccc(F)cc2)NC(=O)[C@H](Cc2ccc([N+](=O)[O-])cc2)NC(=O)[C@@H]2C=C3c4cccc5[nH]cc(c45)C[C@H]3N(C)C2)C1)C(N)=O` (stereo not given in full), the outcome in the experiment filed under Ovis aries [1] was Active.

Take `CC(=O)N[C@@H](CCCCNC(=O)[C@@H]1CCCN1C(=O)[C@H](Cc1ccc([N+](=O)[O-])cc1)NC(=O)[C@@H](NC(=O)[C@@H]1C=C2c3cccc4[nH]cc(c34)C[C@H]2N(C)C1)C(C)C)C(=O)NCCCC[C@H](NC(=O)CCCC[C@H]1SC[C@H]2NC(=O)N[C@H]21)C(N)=O`: the Kd in experiment [5] was 2100 nM; in experiment [6] it was 23000 nM; in experiment [7] it was over 50000 nM; in experiment [8] it was 2000 nM.

In the case of `CC(=O)N[C@@H](CCCCNC(=O)[C@H](N)CCCCNC(=O)[C@@H]1CCCN1C(=O)[C@H](Cc1ccc([N+](=O)[O-])cc1)NC(=O)[C@@H](NC(=O)[C@@H]1C=C2c3cccc4[nH]cc(c34)C[C@H]2N(C)C1)C(C)C)C(N)=O`, the result in the experiment listed under Ovis aries [1] was Active. Moreover, the outcome in the experiment listed under Ovis aries [2] was inactive.

On to `CC(=O)N[C@@H](CCC(=O)Nc1ccc(-c2ccc(NC(=O)[C@@H]3CCCN3C(=O)[C@H](Cc3ccc([N+](=O)[O-])cc3)NC(=O)[C@@H](NC(=O)[C@@H]3C=C4c5cccc6[nH]cc(c56)C[C@H]4N(C)C3)C(C)C)cc2)cc1)C(N)=O`, for which the result in the experiment filed under Ovis aries [1] was Active.
